Experimental data from ChEMBL document CHEMBL1148376, “Synthesis, monoamine transporter binding properties, and behavioral pharmacology of a series of 3beta-(substituted phenyl)-2beta-(3'-substituted isoxazol-5-yl)tropanes” (J Med Chem, 2004).
Activity calls are given as the source filed them. The rule behind the calls is not given here.

Legend:
Mus musculus [1] = test: Percent change in locomotor activity in mice at 3 mg/kg i.p. in 1 h.; assay type: functional; conditions: route intraperitoneal
Outline: (§1)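 Mice habituated 1/2 h to photocell activity chambers, then injected ip with compound homogenized in 0.5% methyl cellulose (10 mL/kg); vehicle controls; N = 5 or 6 per dose. Photobeam interruptions recorded in 10-min bins for 4 h, grouped into 1-h bins; one-way ANOVA with Newman-Keuls post hoc test (p < 0.05).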

Mus musculus [2] = organism: Mus musculus; test: Effective dose was evaluated for locomotor activity in mice in the peak hour; No stimulation; assay type: functional, organism-based
Mus musculus [3] = test: Percent change from vehicle in locomotor activity in mice at 10 mg/kg (ip) in 4 h; assay type: functional
[4] = target: Sodium-dependent serotonin transporter (Rattus norvegicus, UniProt P31652); test: Inhibitory concentration required to inhibit serotonin transporter 5-HTT was determined by using [3H]paroxetine radioligand
Chain of Sodium-dependent serotonin transporter (P31652 whole entry): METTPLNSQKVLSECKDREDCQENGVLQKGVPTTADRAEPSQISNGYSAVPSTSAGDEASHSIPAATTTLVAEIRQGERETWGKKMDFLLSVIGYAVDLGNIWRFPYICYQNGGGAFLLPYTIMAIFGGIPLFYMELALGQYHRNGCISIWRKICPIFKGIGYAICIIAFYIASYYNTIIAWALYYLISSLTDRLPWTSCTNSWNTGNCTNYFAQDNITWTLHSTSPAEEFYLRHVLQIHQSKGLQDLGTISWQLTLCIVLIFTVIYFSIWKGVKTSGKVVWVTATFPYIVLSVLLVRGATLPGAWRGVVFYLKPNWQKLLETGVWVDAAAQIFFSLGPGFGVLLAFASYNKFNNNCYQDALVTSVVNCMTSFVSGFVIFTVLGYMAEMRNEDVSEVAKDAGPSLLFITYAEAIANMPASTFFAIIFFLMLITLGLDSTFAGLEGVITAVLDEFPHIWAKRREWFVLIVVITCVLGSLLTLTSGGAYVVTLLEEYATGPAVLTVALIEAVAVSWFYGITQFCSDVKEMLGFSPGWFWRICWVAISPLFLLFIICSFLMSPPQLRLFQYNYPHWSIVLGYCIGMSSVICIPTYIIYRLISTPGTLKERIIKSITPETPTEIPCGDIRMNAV
Outline: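 Competition binding at the 5-HTT with 0.2 nM [3H]paroxetine (final concentration). Other procedures follow earlier published methods.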

Mus musculus [5] = test: Percent change in locomotor activity in mice at 1 mg/kg i.p. in 2 h.; assay type: functional; conditions: route intraperitoneal; outline: as §1
Mus musculus [6] = test: Percent change in locomotor activity in mice at 1 mg/kg i.p. in 1 h.; assay type: functional; conditions: route intraperitoneal
Mus musculus [7] = test: Percent change from vehicle in locomotor activity in mice at 30 mg/kg (ip) in 1 h; assay type: functional
Mus musculus [8] = test: Percent change from vehicle in locomotor activity in mice at 10 mg/kg (ip) in 3 h; assay type: functional
Mus musculus [9] = test: Percent change locomotor activity in mice at 1 mg/kg i.p. in 3 h.; assay type: functional; conditions: route intraperitoneal; outline: as §1
Rattus norvegicus [10] = test: Drug discrimination effect of compound in rats, expressed as percent of rats choosing the cocaine lever at dose 30 mg/kg (ip); assay type: functional
Mus musculus [11] = test: Percent change from vehicle in locomotor activity in mice at 0.3 mg/kg (ip) in 4 h; assay type: functional
[12] = target: Sodium-dependent dopamine transporter (Rattus norvegicus, UniProt P23977); test: Inhibitory concentration required to inhibit dopamine transporter DAT was determined by using [3H]WIN-35428 radioligand
Chain of Sodium-dependent dopamine transporter (P23977 whole entry): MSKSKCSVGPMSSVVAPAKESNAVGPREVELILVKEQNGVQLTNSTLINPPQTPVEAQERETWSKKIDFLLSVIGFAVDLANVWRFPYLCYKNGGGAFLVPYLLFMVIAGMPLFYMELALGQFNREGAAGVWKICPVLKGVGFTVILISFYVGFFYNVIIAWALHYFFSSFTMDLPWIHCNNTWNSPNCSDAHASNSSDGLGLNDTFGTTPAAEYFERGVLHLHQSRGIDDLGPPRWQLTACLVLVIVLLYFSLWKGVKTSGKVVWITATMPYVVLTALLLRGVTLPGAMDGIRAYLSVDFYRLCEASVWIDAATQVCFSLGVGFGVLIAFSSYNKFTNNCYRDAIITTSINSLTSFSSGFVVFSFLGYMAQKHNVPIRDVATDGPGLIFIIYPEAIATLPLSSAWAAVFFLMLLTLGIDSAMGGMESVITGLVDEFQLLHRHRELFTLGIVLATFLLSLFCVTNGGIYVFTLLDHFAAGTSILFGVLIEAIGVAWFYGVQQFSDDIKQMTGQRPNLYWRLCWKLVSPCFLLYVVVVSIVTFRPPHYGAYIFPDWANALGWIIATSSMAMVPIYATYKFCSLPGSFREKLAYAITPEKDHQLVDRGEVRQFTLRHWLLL
Outline: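 Competition binding at the DAT with 0.5 nM [3H]WIN35,428 (final concentration). Other procedures follow earlier published methods.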

Mus musculus [13] = test: Percent change from vehicle in locomotor activity in mice at 30 mg/kg (ip) in 3 h; assay type: functional
Mus musculus [14] = test: Percent change from vehicle in locomotor activity in mice at 10 mg/kg (ip) in 1 h; assay type: functional
[15] = target: Norepinephrine transporter (Rattus norvegicus, UniProt Q9WTR4); test: Binding affinity towards norepinephrine transporter was determined by using [3H]nisoxetine radioligand
Chain of Norepinephrine transporter (Q9WTR4 whole entry): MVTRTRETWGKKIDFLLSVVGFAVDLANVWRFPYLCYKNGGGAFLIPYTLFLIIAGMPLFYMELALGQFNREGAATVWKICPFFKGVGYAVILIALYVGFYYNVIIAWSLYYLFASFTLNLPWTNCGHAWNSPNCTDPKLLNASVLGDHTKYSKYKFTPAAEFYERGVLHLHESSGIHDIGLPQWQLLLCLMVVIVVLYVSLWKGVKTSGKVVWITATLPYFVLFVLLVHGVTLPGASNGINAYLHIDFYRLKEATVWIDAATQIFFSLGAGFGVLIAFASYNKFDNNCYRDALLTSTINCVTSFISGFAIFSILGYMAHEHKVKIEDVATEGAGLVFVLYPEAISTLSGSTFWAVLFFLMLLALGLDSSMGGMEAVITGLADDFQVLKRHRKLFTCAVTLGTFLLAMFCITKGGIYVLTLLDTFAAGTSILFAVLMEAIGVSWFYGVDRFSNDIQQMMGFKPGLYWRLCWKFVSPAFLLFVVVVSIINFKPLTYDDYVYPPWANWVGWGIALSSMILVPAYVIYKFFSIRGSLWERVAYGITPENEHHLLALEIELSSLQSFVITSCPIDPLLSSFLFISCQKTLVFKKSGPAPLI
Outline: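 Competition binding at the NET with 0.5 nM [3H]nisoxetine (final concentration). Other procedures follow earlier published methods.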

Mus musculus [16] = test: Percent change in locomotor activity in mice at 3 mg/kg i.p. in 3 h.; assay type: functional; conditions: route intraperitoneal; outline: as §1
Rattus norvegicus [17] = test: Drug discrimination effect of compound in rats, expressed as percent of rats choosing the cocaine lever at dose 17 mg/kg (ip); assay type: functional
Mus musculus [18] = test: Percent change in locomotor activity in mice at 1 mg/kg i.p. in 4 h.; assay type: functional; conditions: route intraperitoneal; outline: as §1
Rattus norvegicus [19] = test: Drug discrimination effect of compound in rats, expressed as percent of rats choosing the cocaine lever at dose 10 mg/kg (ip); assay type: functional
Mus musculus [20] = test: Percent change from vehicle in locomotor activity in mice at 30 mg/kg (ip) in 4 h; assay type: functional
Mus musculus [21] = test: Percent change from vehicle in locomotor activity in mice at 0.3 mg/kg (ip) in 3 h; assay type: functional
Mus musculus [22] = test: Percent change from vehicle in locomotor activity in mice at 0.3 mg/kg (ip) in 2 h; assay type: functional
Mus musculus [23] = test: Percent change from vehicle in locomotor activity in mice at 0.3 mg/kg (ip) in 1 h; assay type: functional
Mus musculus [24] = test: Percent change in locomotor activity in mice at 3 mg/kg i.p. in 2 h.; assay type: functional; conditions: route intraperitoneal; outline: as §1
Mus musculus [25] = test: Percent change in locomotor activity in mice at 3 mg/kg i.p. in 4 h.; assay type: functional; conditions: route intraperitoneal; outline: as §1
Mus musculus [26] = test: Percent change from vehicle in locomotor activity in mice at 10 mg/kg (ip) in 2 h; assay type: functional
Rattus norvegicus [27] = test: Drug discrimination effect of compound in rats, expressed as percent of rats choosing the cocaine lever at dose 3 mg/kg (ip); assay type: functional
Mus musculus [28] = test: Percent change from vehicle in locomotor activity in mice at 30 mg/kg (ip) in 2 h; assay type: functional
Rattus norvegicus [29] = test: Drug discrimination effect of compound in rats, expressed as percent of rats choosing the cocaine lever at dose 5.6 mg/kg (ip); assay type: functional
Mus musculus [30] = test: Percent change from vehicle in locomotor activity in mice at 17 mg/kg (ip) in 1 h; assay type: functional
Rattus norvegicus [31] = test: Drug discrimination effect of compound in rats, expressed as percent of rats choosing the cocaine lever at dose 1 mg/kg (ip); assay type: functional
Rattus norvegicus [32] = test: Effective dose for drug discrimination effect in rat (ip); assay type: functional
Outline: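 Cocaine-trained rat drug discrimination, FR10, 10-min sessions. Compound in 0.5% methyl cellulose given ip 15 min before session, usually to 7-8 rats per dose. Doses were raised from ≤20% to ≥80% cocaine-lever choice, capped at 30 mg/kg, >50% loss of pressing, or side effects.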

Mus musculus [33] = test: Percent change from vehicle in locomotor activity in mice at 5.6 mg/kg (ip) in 1 h; assay type: functional
Mus musculus [34] = test: Percent change from vehicle in locomotor activity in mice at 5.6 mg/kg (ip) in 3 h; assay type: functional
Mus musculus [35] = organism: Mus musculus; test: Effective dose for locomotor activity in mice in the peak hour.; assay type: functional
Mus musculus [36] = test: Percent change from vehicle in locomotor activity in mice at 17 mg/kg (ip) in 3 h; assay type: functional
Mus musculus [37] = test: Percent change from vehicle in locomotor activity in mice at 56 mg/kg (ip) in 2 h; assay type: functional
Mus musculus [38] = test: Percent change from vehicle in locomotor activity in mice at 56 mg/kg (ip) in 3 h; assay type: functional
Mus musculus [39] = test: Percent change from vehicle in locomotor activity in mice at 17 mg/kg (ip) in 4 h; assay type: functional
Mus musculus [40] = test: Percent change from vehicle in locomotor activity in mice at 5.6 mg/kg (ip) in 2 h; assay type: functional
Mus musculus [41] = test: Percent change from vehicle in locomotor activity in mice at 56 mg/kg (ip) in 1 h; assay type: functional
Mus musculus [42] = test: Percent change from vehicle in locomotor activity in mice at 17 mg/kg (ip) in 2 h; assay type: functional
Rattus norvegicus [43] = test: Drug discrimination effect of compound in rats, expressed as percent of rats choosing the cocaine lever at dose 1.7 mg/kg (ip); assay type: functional
Mus musculus [44] = test: Percent change from vehicle in locomotor activity in mice at 56 mg/kg (ip) in 4 h; assay type: functional
Mus musculus [45] = test: Percent change from vehicle in locomotor activity in mice at 5.6 mg/kg (ip) in 4 h; assay type: functional

SMILES: Cc1ccc(-c2cc(C3C(c4ccc(C)cc4)CC4CCC3N4C)on2)cc1 (configuration not stated)
- Change (Mus musculus [1]): 1%
- ED50 (Mus musculus [2]): inactive
- Change (Mus musculus [3]): -7%
- IC50 [4]: > 100 µM
- Change (Mus musculus [5]): -6%
- Change (Mus musculus [6]): -5%
- Change (Mus musculus [7]): -19%
- Change (Mus musculus [8]): -38%
- Change (Mus musculus [9]): 76%
- Drug discrimination effect (Rattus norvegicus [10]): 67%
- Change (Mus musculus [11]): -48%
- IC50 [12]: 0.013 µM
- Change (Mus musculus [13]): -37%
- Change (Mus musculus [14]): -30%
- IC50 [15]: > 100 µM
- Change (Mus musculus [16]): 73%
- Drug discrimination effect (Rattus norvegicus [17]): 33%
- Change (Mus musculus [18]): -30%
- Drug discrimination effect (Rattus norvegicus [19]): 0%
- Change (Mus musculus [20]): -43%
- Change (Mus musculus [21]): 102%
- Change (Mus musculus [22]): 60%
- Change (Mus musculus [23]): -17%
- Change (Mus musculus [24]): 10%
- Change (Mus musculus [25]): 29%
- Change (Mus musculus [26]): 34%
- Drug discrimination effect (Rattus norvegicus [27]): 0%
- Change (Mus musculus [28]): -26%

SMILES: COC(=O)[C@@H]1C2CC[C@@H](C[C@@H]1OC(=O)c1ccccc1)N2C (single isomer, unassigned) [COCAINE]
- Drug discrimination effect (Rattus norvegicus [29]): 82%
- Change (Mus musculus [30]): 179%
- Drug discrimination effect (Rattus norvegicus [31]): 21%
- ED50 (Rattus norvegicus [32]): 2.64 mg/kg
- Change (Mus musculus [33]): 5%
- Change (Mus musculus [34]): -53%
- ED50 (Mus musculus [35]): 18.8 mg/kg
- Change (Mus musculus [36]): -53%
- Change (Mus musculus [37]): 201%
- Change (Mus musculus [38]): -47%
- Change (Mus musculus [39]): -26%
- Change (Mus musculus [40]): -26%
- Change (Mus musculus [41]): 452%
- Change (Mus musculus [42]): -7%
- Drug discrimination effect (Rattus norvegicus [43]): 32%
- Drug discrimination effect (Rattus norvegicus [19]): 97%
- Change (Mus musculus [44]): -24%
- Change (Mus musculus [45]): -1%
- Drug discrimination effect (Rattus norvegicus [27]): 59%
